# Data published in publication PMC9340768 (Journal of Medicinal Chemistry, 2022).
# Tests used:
# CD137 [1] = biological target: T1, CD137 (Homo sapiens, UniProt Q07011+Q96NY8); conditions: cited from earlier work
# CD137 [2] = biological target: T1, CD137; experiment: tumor cell/CD137 reporter coculture assay with other tumor cell lines; assay type: cell-based
# Summary of the method: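 A Jurkat reporter line expressing human CD137 and a CD137-responsive luciferase element was cocultured with 10,000 cells of the indicated tumor line, with or without test compound, for 6 h at 37 °C, 5% CO2. Bio-Glo luciferase reagent was then added and luminescence read. Fold induction was calculated as RLU over background wells without test article.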
# [3] = test system: human PBMCs cocultured with HT1376; experiment: PBMC/HT1376 coculture cytokine secretion assay; assay type: cell-based; conditions: anti-CD3 stimulated PBMCs with HT1376
# Summary of the method: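 Frozen healthy-donor human PBMCs were thawed, washed in PBS with benzonase and resuspended in RPMI with 10% heat-inactivated FBS, HEPES and glutamine. PBMCs (1 × 10^6/mL) were plated with tumor cells (1 × 10^5/mL) at 10:1, stimulated with soluble anti-CD3 OKT3 (100 ng/mL), and given diluted test compound. Incubation was 2 days at 37 °C, 5% CO2. Supernatant IFNγ and IL-2 were measured by Luminex; four-parameter fit, n = 3.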
# [4] = Pharmacokinetics in Sprague-Dawley rats; conditions: rat, in vivo, iv, 2 mg/kg, CL (mL/min/kg), SD rats, 2 mg/kg IV bolus
# CD137 [5] = biological target: T1, CD137; experiment: HT1376/CD137 reporter coculture assay; assay type: cell-based; conditions: BCY10000 relative to BCY8854
# human CD137 = human CD137 (Homo sapiens, UniProt Q07011); experiment: SPR binding to human CD137
# T1 sequence (Q07011 24-255): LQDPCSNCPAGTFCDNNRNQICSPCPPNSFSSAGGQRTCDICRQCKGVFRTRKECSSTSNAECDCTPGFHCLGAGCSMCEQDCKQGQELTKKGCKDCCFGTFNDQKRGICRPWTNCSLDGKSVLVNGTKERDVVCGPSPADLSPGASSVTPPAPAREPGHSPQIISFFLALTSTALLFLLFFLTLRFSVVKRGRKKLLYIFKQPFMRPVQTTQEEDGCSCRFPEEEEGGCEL
# T1 sequence (Q96NY8 32-510): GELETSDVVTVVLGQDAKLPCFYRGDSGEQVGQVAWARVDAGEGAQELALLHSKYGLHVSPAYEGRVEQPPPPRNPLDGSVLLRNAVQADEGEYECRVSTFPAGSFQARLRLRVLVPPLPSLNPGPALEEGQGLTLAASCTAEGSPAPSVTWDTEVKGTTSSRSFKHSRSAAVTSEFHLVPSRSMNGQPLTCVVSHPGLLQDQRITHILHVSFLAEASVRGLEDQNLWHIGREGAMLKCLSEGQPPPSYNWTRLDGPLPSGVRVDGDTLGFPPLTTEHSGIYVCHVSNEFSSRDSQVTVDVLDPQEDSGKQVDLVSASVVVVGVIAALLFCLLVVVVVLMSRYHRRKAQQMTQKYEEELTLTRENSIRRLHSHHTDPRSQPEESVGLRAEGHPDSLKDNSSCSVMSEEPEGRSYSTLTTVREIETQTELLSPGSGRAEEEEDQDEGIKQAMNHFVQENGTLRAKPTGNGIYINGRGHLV
compound,measurement,setting,value
CCCC[C@@H]1NC(=O)[C@H](Cc2ccc(O)cc2)NC(=O)[C@@H]2CCCN2C(=O)[C@H](CC(=O)O)NC(=O)[C@H](C)NC(=O)[C@H](Cc2ccccc2)NC(=O)[C@@H]2CSCCC(=O)N3CN(CN(C3)C(=O)CCSC[C@@H](C(=O)N[C@@H](CNC(=O)CCOCCOCCOCCOCCOCCOCCOCCOCCOCCOCCOCCOCCn3cc(CCC(=O)NCCC(=O)N(C)CC(=O)N(C)CC(=O)N(C)CC(=O)N(C)CC(=O)N(C)CC(=O)N(C)CC(=O)N(C)CC(=O)N(C)CC(=O)N(C)CC(=O)N(C)CC(=O)N[C@H]4CSCCC(=O)N5CN6CN(C5)C(=O)CCSC[C@H](NC(=O)[C@@H](CC(=O)O)NC(=O)[C@H](Cc5cccc7ccccc57)NC(=O)[C@@H]5CCCN5C4=O)C(=O)N[C@@H](CCSC)C(=O)N[C@@H](CCCCNC(=N)N)C(=O)N[C@@H](CC(=O)O)C(=O)N[C@@H](Cc4c[nH]c5ccccc45)C(=O)N[C@@H](CO)C(=O)N[C@@H]([C@@H](C)O)C(=O)N4CCC[C@H]4C(=O)N4C[C@H](O)C[C@H]4C(=O)N[C@@H](Cc4c[nH]c5ccccc45)C(=O)N[C@H](C(N)=O)CSCCC6=O)nn3)C(N)=O)NC1=O)C(=O)CCSC[C@H](NC(=O)[C@H](C)NC(C)=O)C(=O)N[C@@H]([C@@H](C)CC)C(=O)N[C@@H](CCC(=O)O)C(=O)N[C@@H](CCC(=O)O)C(=O)NCC(=O)N[C@@H](CCC(N)=O)C(=O)N[C@@H](Cc1ccc(O)cc1)C(=O)N2 [BCY8854],CD137 agonism in coculture with Nectin-4 null PC3,CD137 [1],not with a Nectin-4 null PC3 cell line
same,CD137 agonism in coculture with HT1376 and NCI-H292,CD137 [1]; tumor lines endogenously expressing Nectin-4,CD137 agonism was also observed
same,CD137 agonism in coculture with MC38-Nectin-4 or parental MC38,"CD137 [2]; 6 h treatment, Jurkat CD137 reporter",dose-dependent agonism of CD137 was observed only in the presence of the Nectin-4-expressing MC38 clone
same,concentration above which agonism is reduced (hook effect),CD137 [2]; tumor cell/CD137 reporter coculture,above 300 nM
same,secretion of proinflammatory cytokines IFNγ and IL-2,[3],dose-dependent increase
CCCC[C@@H]1NC(=O)[C@H](Cc2ccc(O)cc2)NC(=O)[C@@H]2CCCN2C(=O)[C@H](CC(=O)O)NC(=O)[C@H](C)NC(=O)[C@H](Cc2ccccc2)NC(=O)[C@@H]2CSCCC(=O)N3CN(CN(C3)C(=O)CCSC[C@@H](C(=O)N[C@@H](CNC(=O)CCOCCOCCOCCOCCOCCOCCOCCOCCOCCOCCOCCOCCn3cc(CCC(=O)NCCC(=O)N(C)CC(=O)N(C)CC(=O)N(C)CC(=O)N(C)CC(=O)N(C)CC(=O)N(C)CC(=O)N(C)CC(=O)N(C)CC(=O)N(C)CC(=O)N(C)CC(=O)N[C@H]4CSCCC(=O)N5CN6CN(C5)C(=O)CCSC[C@H](NC(=O)[C@@H](CC(=O)O)NC(=O)[C@H](Cc5cccc7ccccc57)NC(=O)[C@@H]5CCCN5C4=O)C(=O)N[C@@H](CCSC)C(=O)N[C@@H](CCCCNC(=N)N)C(=O)N[C@@H](CC(=O)O)C(=O)N[C@@H](Cc4c[nH]c5ccccc45)C(=O)N[C@@H](CO)C(=O)N[C@@H]([C@@H](C)O)C(=O)N4CCC[C@H]4C(=O)N4C[C@H](O)C[C@H]4C(=O)N[C@@H](Cc4c[nH]c5ccccc45)C(=O)N[C@H](C(N)=O)CSCCC6=O)nn3)C(N)=O)NC1=O)C(=O)CCSC[C@H](NC(C)=O)C(=O)N[C@@H](CC(C)(C)C)C(=O)N1CCC[C@H]1C(=O)N[C@@H](CCC(=O)O)C(=O)N[C@H](C)C(=O)N1CCC[C@H]1C(=O)N[C@@H](Cc1ccc(O)cc1)C(=O)N2 [BCY10000],clearance,[4],19 mL/min/kg
same,improvement of Emax,CD137 [5],1.5 fold
same,improvement of in vitro potency (EC50),CD137 [5],fourfold
same,secretion of proinflammatory cytokines IFNγ and IL-2,[3],dose-dependent increase
CCCC[C@@H]1NC(=O)[C@H](Cc2ccc(O)cc2)NC(=O)[C@@H]2CCCN2C(=O)[C@H](CC(N)=O)NC(=O)[C@H](C)NC(=O)[C@H](Cc2ccccc2)NC(=O)[C@@H]2CSCCC(=O)N3CN(CN(C3)C(=O)CCSC[C@H](NC(C)=O)C(=O)N[C@@H](CC(C)(C)C)C(=O)N3CCC[C@H]3C(=O)N[C@@H](CCC(=O)O)C(=O)N[C@H](CCCCNC(=O)CCc3cn(CCOCCOCCOCCN(CCOCCOCCOCCC(=O)N[C@H]4CSCCC(=O)N5CN6CN(C5)C(=O)CCSC[C@H](NC(=O)[C@@H](CC(=O)O)NC(=O)[C@H](Cc5cccc7ccccc57)NC(=O)[C@@H]5CCCN5C4=O)C(=O)N[C@@H](CCSC)C(=O)N[C@@H](CCCCNC(=N)N)C(=O)N[C@@H](CC(=O)O)C(=O)N[C@@H](Cc4c[nH]c5ccccc45)C(=O)N[C@@H](CO)C(=O)N[C@@H]([C@@H](C)O)C(=O)N4CCC[C@H]4C(=O)N4C[C@H](O)C[C@H]4C(=O)N[C@@H](Cc4c[nH]c5ccccc45)C(=O)N[C@H](C(N)=O)CSCCC6=O)CCOCCOCCOCCn4cc(CCC(=O)NCCCC[C@H]5NC(=O)[C@H](CCC(=O)O)NC(=O)[C@@H]6CCCN6C(=O)[C@H](CC(C)(C)C)NC(=O)[C@@H](NC(C)=O)CSCCC(=O)N6CN7CN(C6)C(=O)CCSC[C@H](NC(=O)[C@H](Cc6ccc(O)cc6)NC(=O)[C@@H]6CCCN6C5=O)C(=O)N[C@@H](Cc5ccccc5)C(=O)N[C@@H](C)C(=O)N[C@@H](CC(N)=O)C(=O)N5CCC[C@H]5C(=O)N[C@@H](Cc5ccc(O)cc5)C(=O)N[C@@H](CCCC)C(=O)N[C@H](C(N)=O)CSCCC7=O)nn4)nn3)C(=O)N3CCC[C@H]3C(=O)N[C@@H](Cc3ccc(O)cc3)C(=O)N2)C(=O)CCSC[C@@H](C(N)=O)NC1=O [BCY12486],Kd,human CD137,~8 nM
CCCC[C@@H]1NC(=O)[C@H](Cc2ccc(O)cc2)NC(=O)[C@@H]2CCCN2C(=O)[C@H](CCC(=O)O)NC(=O)[C@H](C)NC(=O)[C@H](Cc2ccccc2)NC(=O)[C@@H]2CSCCC(=O)N3CN(CN(C3)C(=O)CCSC[C@H](NC(C)=O)C(=O)N[C@@H](CC(C)(C)C)C(=O)N3CCC[C@H]3C(=O)N[C@@H](CCC(=O)O)C(=O)N[C@H](CCCCNC(=O)CCc3cn(CCOCCOCCOCCN(CCOCCOCCOCCC(=O)N[C@H]4CSCCC(=O)N5CN6CN(C5)C(=O)CCSC[C@H](NC(=O)[C@@H](CC(=O)O)NC(=O)[C@H](Cc5cccc7ccccc57)NC(=O)[C@@H]5CCCN5C4=O)C(=O)N[C@@H](CCSC)C(=O)N[C@@H](CCCCNC(=N)N)C(=O)N[C@@H](CC(=O)O)C(=O)N[C@@H](Cc4c[nH]c5ccccc45)C(=O)N[C@@H](CO)C(=O)N[C@@H]([C@@H](C)O)C(=O)N4CCC[C@H]4C(=O)N4C[C@H](O)C[C@H]4C(=O)N[C@@H](Cc4c[nH]c5ccccc45)C(=O)N[C@H](C(N)=O)CSCCC6=O)CCOCCOCCOCCn4cc(CCC(=O)NCCCC[C@H]5NC(=O)[C@H](CCC(=O)O)NC(=O)[C@@H]6CCCN6C(=O)[C@H](CC(C)(C)C)NC(=O)[C@@H](NC(C)=O)CSCCC(=O)N6CN7CN(C6)C(=O)CCSC[C@H](NC(=O)[C@H](Cc6ccc(O)cc6)NC(=O)[C@@H]6CCCN6C5=O)C(=O)N[C@@H](Cc5ccccc5)C(=O)N[C@@H](C)C(=O)N[C@@H](CCC(=O)O)C(=O)N5CCC[C@H]5C(=O)N[C@@H](Cc5ccc(O)cc5)C(=O)N[C@@H](CCCC)C(=O)N[C@H](C(N)=O)CSCCC7=O)nn4)nn3)C(=O)N3CCC[C@H]3C(=O)N[C@@H](Cc3ccc(O)cc3)C(=O)N2)C(=O)CCSC[C@@H](C(N)=O)NC1=O [BCY12487],Kd,human CD137,~8 nM
CCCC[C@@H]1NC(=O)[C@H](Cc2ccc(O)cc2)NC(=O)[C@@H]2CCCN2C(=O)[C@H](CC(=O)O)NC(=O)[C@H](C)NC(=O)[C@H](Cc2ccccc2)NC(=O)[C@@H]2CSCCC(=O)N3CN(CN(C3)C(=O)CCSC[C@@H](C(=O)N[C@@H](C)C(N)=O)NC1=O)C(=O)CCSC[C@H](NC(C)=O)C(=O)N[C@@H](CC(C)(C)C)C(=O)N1CCC[C@H]1C(=O)N[C@@H](CCC(=O)O)C(=O)N[C@H](CCCCNC(=O)CCc1cn(CCOCCOCCOCCN(CCOCCOCCOCCC(=O)N[C@H]3CSCCC(=O)N4CN5CN(C4)C(=O)CCSC[C@H](NC(=O)[C@@H](CC(=O)O)NC(=O)[C@H](Cc4cccc6ccccc46)NC(=O)[C@@H]4CCCN4C3=O)C(=O)N[C@@H](CCSC)C(=O)N[C@@H](CCCCNC(=N)N)C(=O)N[C@@H](CC(=O)O)C(=O)N[C@H](Cc3c[nH]c4ccccc34)C(=O)N[C@@H](CO)C(=O)N[C@@H]([C@@H](C)O)C(=O)N3CCC[C@H]3C(=O)N3C[C@H](O)C[C@H]3C(=O)N[C@H](Cc3c[nH]c4ccccc34)C(=O)N[C@H](C(N)=O)CSCCC5=O)CCOCCOCCOCCn3cc(CCC(=O)NCCCC[C@H]4NC(=O)[C@H](CCC(=O)O)NC(=O)[C@@H]5CCCN5C(=O)[C@H](CC(C)(C)C)NC(=O)[C@@H](NC(C)=O)CSCCC(=O)N5CN6CN(C5)C(=O)CCSC[C@H](NC(=O)[C@H](Cc5ccc(O)cc5)NC(=O)[C@@H]5CCCN5C4=O)C(=O)N[C@@H](Cc4ccccc4)C(=O)N[C@@H](C)C(=O)N[C@@H](CC(=O)O)C(=O)N4CCC[C@H]4C(=O)N[C@@H](Cc4ccc(O)cc4)C(=O)N[C@@H](CCCC)C(=O)N[C@H](C(=O)N[C@@H](C)C(N)=O)CSCCC6=O)nn3)nn1)C(=O)N1CCC[C@H]1C(=O)N[C@@H](Cc1ccc(O)cc1)C(=O)N2 [BCY13144],secretion of proinflammatory cytokines IFNγ and IL-2,[3],No IL-2 or IFNγ secretion was observed
